Reference: article PMC6139374 (Cell, 2018)
Where “and” joins values, the source holds several entries; their conditions need not be identical. Equal values may be shown once. Where no end group is shown, it is not given here. Side-chain parts run from the residue outwards. [ ]: non-standard residue; d: D form. Dap = NC[C@H](N)C(=O)O

What was measured:
GSK3 peptide substrate = assay: Radiometric kinase assay, steady-state kinetics of semisynthetic Akt1 forms; type: biochemical; settings: for kcat/Km, within fold of that of A2: low kcat/Km, compared with non-C-terminally phosphorylated enzyme A2; for catalytic efficiency (kcat/Km), fold lower relative to A1: compared with pThr308/pSer473 form A1
[1] = biological target: FL-Akt1-pThr308/pSer473 (A1) and FL-Akt1-pThr308/2pSer477,Thr479 (A6) (Homo sapiens, UniProt P31749); assay: Kinase inhibition assays with Akt inhibitors; type: biochemical; settings: 250 μM ATP, 20 μM GSK3 peptide
[2] = biological target: FL-Akt1-pThr308/pSer473 (A1) (Homo sapiens, UniProt P31749); assay: Fluorescence anisotropy binding of soluble PIP3; settings: fluorescein-labeled soluble PIP3 (di-C6), 50 nM
Procedure, shortened: (§1)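 Varying concentrations of semisynthetic full-length Akt1 were mixed with 50 nM fluorescein-labeled soluble PIP3 (di-C6). Buffer was 50 mM HEPES pH 7.5, 2 mM DTT, 0.05 mg/ml ovalbumin; incubated 30 min at room temperature. Fluorescence anisotropy was recorded at 23°C.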

[3] = biological target: FL-Akt1-pThr308/non-p C tail (A2) (Homo sapiens, UniProt P31749); assay: Fluorescence anisotropy binding of soluble PIP3; settings: stated as nearly identical to the value for A1
Procedure, shortened: as §1

[4] = biological target: non-phosphorylated FL-Akt1 (A9) (Homo sapiens, UniProt P31749); assay: Fluorescence anisotropy binding of soluble PIP3; settings: fluorescein-labeled soluble PIP3, 50 nM
Procedure, shortened: as §1

[5] = biological target: FL-Akt1-pThr308, pSer477,pThr479 (A6) (Homo sapiens, UniProt P31749); assay: Fluorescence anisotropy binding of soluble PIP3
Procedure, shortened: as §1

Akt1 PH domain [6] = biological target: T1, Akt1 PH domain (Homo sapiens, UniProt P31749); assay: Fluorescent binding assay of PIP3 with Mg addition; settings: Mg addition up to 10 mM
[7] = biological target: non-C-terminally phosphorylated Akt1 (A2) (Homo sapiens, UniProt P31749); assay: Kinase assay, effect of phosphoinositides on activity; type: biochemical; settings: 250 μM ATP, 20 μM GSK3 peptide, 10 mM MgCl2
Procedure, shortened: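 Also present: 250 μM ATP with 32P-γ-ATP and 20 μM biotinylated GSK3 peptide. Added either 400 μM DOPC vesicles with 5 mol% PIP3 or 20 μM soluble PI(3,4)P2 (di-C8). Product was captured on 30 kDa filters and counted by scintillation; runs done at least twice.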

[8] = biological target: pSer477,pThr479 Akt1 (A6) (Homo sapiens, UniProt P31749); assay: Kinase assay, effect of PIP3 on activity; type: biochemical; settings: addition of excess soluble PIP3
Akt1 PH domain [9] = biological target: T1, Akt1 PH domain; assay: Competition binding assay displacing fluorescein-labeled PIP3; settings: competition with fluorescein-labeled PIP3
Procedure, shortened: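 Competition format: 50 nM fluorescein-labeled soluble PIP3 with 1 μM Akt PH domain and varied unlabeled soluble phosphoinositide competitor (PIP3 di-C6 or PI(3,4)P2 di-C8). Buffer was 50 mM HEPES pH 7.5, 2 mM DTT, 0.05 mg/ml ovalbumin; incubated 30 min at room temperature, then fluorescence anisotropy read. Sigmoidal fit gave IC50, converted to Ki using free labeled ligand, free PH domain and probe Kd.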

[10] = biological target: non-C-terminally phosphorylated Akt1, C-terminally labeled with fluorescein (human) (UniProt P31749); assay: fluorescence polarisation
Akt1 = Akt1 (human, UniProt P31749 1-480); assay: kinase inhibition assay
Chain of Akt1 (P31749 whole entry): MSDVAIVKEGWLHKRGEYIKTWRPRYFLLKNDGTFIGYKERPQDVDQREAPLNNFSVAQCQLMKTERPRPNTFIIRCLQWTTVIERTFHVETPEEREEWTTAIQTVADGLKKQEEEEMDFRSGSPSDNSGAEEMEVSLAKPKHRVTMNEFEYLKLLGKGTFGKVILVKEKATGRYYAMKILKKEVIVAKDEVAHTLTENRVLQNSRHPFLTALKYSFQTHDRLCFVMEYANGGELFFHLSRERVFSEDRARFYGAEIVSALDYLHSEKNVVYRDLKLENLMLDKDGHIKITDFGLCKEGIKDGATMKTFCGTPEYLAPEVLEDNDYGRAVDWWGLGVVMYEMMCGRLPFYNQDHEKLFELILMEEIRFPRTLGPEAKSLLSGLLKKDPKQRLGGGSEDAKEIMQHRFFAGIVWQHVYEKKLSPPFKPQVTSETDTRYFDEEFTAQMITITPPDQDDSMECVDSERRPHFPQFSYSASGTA

Chain of FL-Akt1-pThr308/pSer473 (A1) and FL-Akt1-pThr308/2pSer477,Thr479 (A6) (P31749 whole entry): as above
Chain of FL-Akt1-pThr308, pSer477,pThr479 (A6) (P31749 whole entry): as above
Chain of non-C-terminally phosphorylated Akt1 (A2) (P31749 whole entry): as above
T1 sequence (P31749 1-121): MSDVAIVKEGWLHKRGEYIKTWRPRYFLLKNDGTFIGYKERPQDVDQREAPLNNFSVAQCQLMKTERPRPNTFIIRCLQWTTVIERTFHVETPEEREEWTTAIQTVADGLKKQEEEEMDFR
Chain of pSer477,pThr479 Akt1 (A6) (P31749 whole entry, the tested form may be a part): as the sequence (P31749 whole entry) above
Chain of FL-Akt1-pThr308/non-p C tail (A2) (P31749 whole entry): as above
Chain of FL-Akt1-pThr308/pSer473 (A1) (P31749 whole entry): as above
Chain of non-phosphorylated FL-Akt1 (A9) (P31749 whole entry): as above

## A7: full-length Akt1 pThr308, pSer477 form
GSK3 peptide substrate
  kcat/Km, within fold of that of A2: ≤ 3 fold

## CC(C)NC[C@@H](C(=O)N1CCN(c2ncnc3c2[C@H](C)C[C@H]3O)CC1)c1ccc(Cl)cc1 [GDC0068]
[1]; Ki lower for A1, higher for A6
  apparent Ki ratio, A6 relative to A1: 8 fold

## A8: full-length Akt1 pThr308, pSer479 form as printed
GSK3 peptide substrate
  kcat/Km, within fold of that of A2: ≤ 3 fold

## A5: full-length Akt1 pThr308, triply phosphorylated C-tail form
GSK3 peptide substrate; compared with pSer473 form A1
  activity, fold more active than A1: ~ 2 fold

## phosphatidyl inositol 3,4,5-triphosphate [soluble PIP3]
[2]
  Kd: ~200 nM
[3]
  Kd: ~200 nM
[4]
  Kd: 90 nM
[5]; A6 vs A1 or A2, weakened binding
  Kd, fold greater than for A1 or A2: 4 fold
[5]; fluorescein-labeled soluble PIP3, 50 nM
  Kd: 800 nM
Akt1 PH domain [6]
  increase of Kd on Mg addition: ~ 3 fold
[7]
  stimulation of enzymatic activity of A2: did not stimulate
[8]
  effect on catalytic activity of A6: minimally impacted

## A6: full-length Akt1 pThr308 with pSer477/pThr479
GSK3 peptide substrate
  catalytic efficiency (kcat/Km), fold lower relative to A1: 8 fold

## NC1(c2ccc(-c3nc4ccn5c(=O)[nH]nc5c4cc3-c3ccccc3)cc2)CCC1 [MK2206]
[1]
  sensitivity of A6 relative to A1 to the inhibitor: distinct sensitivities

## A3: full-length Akt1 pSer473 form lacking phosphorylation at Thr308
GSK3 peptide substrate
  catalytic efficiency (kcat/Km), fold lower relative to A1: 500 fold

## A12: R144A point mutation in the context of pSer473 Akt1
GSK3 peptide substrate
  catalytic efficiency (kcat/Km), fold lower relative to A1: ~ 50 fold

## A1: semisynthetic full-length Akt1, pThr308/pSer473
GSK3 peptide substrate; A1 vs A4
  catalytic efficiency, fold larger than that of Asp473 form A4: > 100 fold and 100 fold
GSK3 peptide substrate; pThr308 set of full-length Akt1, v/[E] vs [ATP]
  kcat/Km, fold greater than that of A2: about 500 fold

## CCCCCCCC(=O)OC[C@H](COP(=O)(O)O[C@H]1[C@H](O)[C@@H](O)[C@H](OP(=O)(O)O)[C@@H](OP(=O)(O)O)[C@H]1O)OC(=O)CCCCCCC [soluble PI(3,4)P2]
Akt1 PH domain [9]
  binding to Akt1 PH domain: high affinity
[7]
  stimulation of enzymatic activity of A2: did not stimulate

## A4: full-length Akt1 pThr308, Asp473 form
GSK3 peptide substrate
  kcat/Km, within fold of that of A2: ≤ 3 fold

B1: GST-PDK1 (enzyme)
chain: MARTTSQLYDAVPIQSSVVLCSCPSPSMVRTQTESSTPPGIPGGSRQGPAMDGTAAEPRPGAGSLQHAQPPPQPRKKRPEDFKFGKILGEGSFSTVVLARELATSREYAIKILEKRHIIKENKVPYVTRERDVMSRLDHPFFVKLYFTFQDDEKLYFGLSYAKNGELLKYIRKIGSFDETCTRFYTAEIVSALEYLHGKGIIHRDLKPENILLNEDMHIQITDFGTAKVLSPESKQARANSFVGTAQYVSPELLTEKSACKSSDLWALGCIIYQLVAGLPPFRAGNEYLIFQKIIKLEYDFPEKFFPKARDLVEKLLVLDATKRLGCEEMEGYGPLKAHPFFESVTWENLHQQTPPKLTAYLPAMSEDDEDCYGNYDNLLSQFGCMQVSSSSSSHSLSASDTGLPQRSGSNIEQYIHDLDSNSFELDLQFSEDEKRLLLEKQAGGNPWHQFVENNLILKMGPVDKRKGLFARRRQLLLTEGPHLYYVDPVNKVLKGEIPWSQELRPEAKNFKTFFVHTPNRTYYLMDPSGNAHKWCRKIQEVWRQRYQSHPDAAVQ
[10]
  Kd: 200 nM

## GRPRTT[Dap]([Ac-ATP‑γS])FAE [GSK3 peptide-ATP conjugate bisubstrate analog]
Akt1
  Ki: 3600 nM

B2: A16: Δ143-Akt1-pThr308 construct possessing Asp473 (protein, UniProt P31749 1-480, looked up, variant del1-143 S473D)
RAC-alpha …: RVTMNEFEYLKLLGKGTFGKVILVKEKATGRYYAMKILKKEVIVAKDEVAHTLTENRVLQNSRHPFLTALKYSFQTHDRLCFVMEYANGGELFFHLSRERVFSEDRARFYGAEIVSALDYLHSEKNVVYRDLKLENLMLDKDGHIKITDFGLCKEGIKDGATMKTFCGTPEYLAPEVLEDNDYGRAVDWWGLGVVMYEMMCGRLPFYNQDHEKLFELILMEEIRFPRTLGPEAKSLLSGLLKKDPKQRLGGGSEDAKEIMQHRFFAGIVWQHVYEKKLSPPFKPQVTSETDTRYFDEEFTAQMITITPPDQDDSMECVDSERRPHFPQFDYSASGTA
modifications: pThr308
GSK3 peptide substrate; Δ143-Akt1-pThr308 constructs A15-A18
  kcat/Km, within fold of each other: ≤ 3 fold
